This note sets out measurements from publication PMC5338039 (Biochemistry, 2017).

“Also recorded” adds a separate entry of the source.

Common to all, as to type: cell-based
The target of experiment [1] is GPR55 Q7.36N (Homo sapiens, UniProt Q9Y2T6, Q271N). Briefly: SRE luciferase assay, Q7.36N mutant. Conditions: Q7.36N. Put shortly: (§1)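 HA-tagged human GPR55 (WT or sequence-confirmed site-directed mutant, pcDNA3) co-transfected by lipofection with pGL4.33 luc2P/SRE reporter into HEK293 cells; 60,000 cells/well, switched to 1% FBS/DMEM after 5 h, overnight. Agonist test compounds (10 mM DMSO stocks) added for 5 h in serum-free DMEM, 37°C. Cells lysed 10 min at room temperature, luciferin injected, luminescence read immediately (RLU). EC50 from sigmoidal nonlinear regression.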
Sequence of GPR55 Q7.36N (Q9Y2T6 whole entry Q271N): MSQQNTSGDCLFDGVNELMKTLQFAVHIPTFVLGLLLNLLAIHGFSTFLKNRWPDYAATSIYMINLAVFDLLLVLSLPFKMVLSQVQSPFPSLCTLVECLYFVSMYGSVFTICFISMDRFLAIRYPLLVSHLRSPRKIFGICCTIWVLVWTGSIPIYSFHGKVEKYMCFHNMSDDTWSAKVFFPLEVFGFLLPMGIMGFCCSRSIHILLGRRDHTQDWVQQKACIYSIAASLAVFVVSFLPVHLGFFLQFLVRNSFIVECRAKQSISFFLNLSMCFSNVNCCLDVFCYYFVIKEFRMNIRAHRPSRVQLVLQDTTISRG

In experiment [2] the target is GPR55 E3.29A (Homo sapiens, UniProt Q9Y2T6, E98A). Nature of the experiment: SRE luciferase assay, E3.29A mutant. The settings on record: E3.29A. Put shortly: as §1
Sequence of GPR55 E3.29A (Q9Y2T6 whole entry E98A): as the sequence (Q9Y2T6 whole entry Q271N) above, with E98A, N271Q counted along it
The target of experiment [3] is GPR55 C(10)A (Homo sapiens, UniProt Q9Y2T6, C10A). Nature of the experiment: SRE luciferase assay, C. Conditions: C(10)A. Put shortly: as §1
Sequence of GPR55 C(10)A (Q9Y2T6 whole entry C10A): as the sequence (Q9Y2T6 whole entry Q271N) above, with C10A, N271Q counted along it
Experiment [4] addresses GPR55 F6.55L (Homo sapiens, UniProt Q9Y2T6, F246L). Briefly: SRE luciferase assay, F6.55L mutant. Conditions: F6.55L. In a few lines:
as §1

Experiment [5] has as its target GPR55 Y3.32F (Homo sapiens, UniProt Q9Y2T6, Y101F). Nature of the experiment: SRE luciferase assay, Y3.32F mutant. Conditions: Y3.32F. In a few lines:
as §1

Experiment [6] concerns the target GPR55 H(170)F (Homo sapiens, UniProt Q9Y2T6, H170F). Nature of the experiment: SRE luciferase assay, H. The settings on record: H(170)F. In a few lines:
as §1

In experiment [7] the target is GPR55 K2.60A (Homo sapiens, UniProt Q9Y2T6, K80A). Briefly: SRE luciferase assay, K2.60A mutant. Put shortly:
as §1

The target in experiment [8] is GPR55 E3.29L (Homo sapiens, UniProt Q9Y2T6, E98L). Briefly: SRE luciferase assay, E3.29L mutant. Conditions: E3.29L. In a few lines: as §1
Sequence of GPR55 E3.29L (Q9Y2T6 whole entry E98L): as the sequence (Q9Y2T6 whole entry Q271N) above, with E98L, N271Q counted along it
For experiment [9], the target named is GPR55 Q6.58M (Homo sapiens, UniProt Q9Y2T6, Q249M). Nature of the experiment: SRE luciferase assay, Q6.58M mutant. Conditions: Q6.58M. Put shortly:
as §1

For experiment [10], the target named is GPR55 C(260)A (Homo sapiens, UniProt Q9Y2T6, C260A). Briefly: SRE luciferase assay, C. The settings on record: C(260)A. Put shortly:
as §1

The target of experiment [11] is GPR55 M3.36A (Homo sapiens, UniProt Q9Y2T6, M105A). Briefly: SRE luciferase assay, M3.36A mutant. Conditions: M3.36A. Put shortly:
as §1

Experiment [12] addresses GPR55 Y3.32L (Homo sapiens, UniProt Q9Y2T6, Y101L). Briefly: SRE luciferase assay, Y3.32L mutant. The settings on record: Y3.32L. In a few lines: as §1
For experiment [13], the target named is GPR55 F6.55A (Homo sapiens, UniProt Q9Y2T6, F246A). Briefly: SRE luciferase assay, F6.55A mutant. Conditions: F6.55A. In a few lines:
as §1

Experiment [14] addresses GPR55 F6.48A (Homo sapiens, UniProt Q9Y2T6, F239A). Nature of the experiment: SRE luciferase assay, F6.48A mutant. Conditions: F6.48A. Put shortly:
as §1

Experiment [15] deals with GPR55 Q7.36A (Homo sapiens, UniProt Q9Y2T6, Q271A). Briefly: SRE luciferase assay, Q7.36A mutant. The settings on record: Q7.36A. In a few lines:
as §1

Sequence of GPR55 Y3.32L (Q9Y2T6 whole entry Y101L): as the sequence (Q9Y2T6 whole entry Q271N) above, with Y101L, N271Q counted along it
Sequence of GPR55 F6.48A (Q9Y2T6 whole entry F239A): as the sequence (Q9Y2T6 whole entry Q271N) above, with F239A, N271Q counted along it
Sequence of GPR55 Y3.32F (Q9Y2T6 whole entry Y101F): as the sequence (Q9Y2T6 whole entry Q271N) above, with Y101F, N271Q counted along it
Sequence of GPR55 K2.60A (Q9Y2T6 whole entry K80A): as the sequence (Q9Y2T6 whole entry Q271N) above, with K80A, N271Q counted along it
Sequence of GPR55 H(170)F (Q9Y2T6 whole entry H170F): as the sequence (Q9Y2T6 whole entry Q271N) above, with H170F, N271Q counted along it
Sequence of GPR55 Q6.58M (Q9Y2T6 whole entry Q249M): as the sequence (Q9Y2T6 whole entry Q271N) above, with Q249M, N271Q counted along it
Sequence of GPR55 M3.36A (Q9Y2T6 whole entry M105A): as the sequence (Q9Y2T6 whole entry Q271N) above, with M105A, N271Q counted along it
Sequence of GPR55 C(260)A (Q9Y2T6 whole entry C260A): as the sequence (Q9Y2T6 whole entry Q271N) above, with C260A, N271Q counted along it
Sequence of GPR55 F6.55L (Q9Y2T6 whole entry F246L): as the sequence (Q9Y2T6 whole entry Q271N) above, with F246L, N271Q counted along it
Sequence of GPR55 Q7.36A (Q9Y2T6 whole entry Q271A): as the sequence (Q9Y2T6 whole entry Q271N) above, with N271A counted along it
Sequence of GPR55 F6.55A (Q9Y2T6 whole entry F246A): as the sequence (Q9Y2T6 whole entry Q271N) above, with F246A, N271Q counted along it

In the case of l-α-lysophosphatidylinositol [LPI], the “SRE response compared with WT (in words)” value is on record as “little to no effect” in experiment [1]; “slight response at high concentrations of LPI; also recorded: loss of function” in experiment [2]; “right shifted curves” in experiment [3]; “little to no effect” in [4]; “right shifted curves; also recorded: reduced signaling” in experiment [5]; “right shifted curves; also recorded: reduced signaling” in experiment [6]. The “SRE response compared with WT (in words)” value is listed as “did not show any LPI-induced responses; also recorded: loss of function” in [7]; “slight response at high concentrations of LPI” in experiment [8]; “little to no effect; also recorded: essentially no effect” in [9]; “right shifted curves” in experiment [10]; “right shifted curves; also recorded: reduces LPI's ability to signal” in experiment [11]; “right shifted curves; also recorded: reduced signaling” in experiment [12]. Moreover, the figures for the “SRE response compared with WT (in words)” value in experiment [13], in experiment [14] and in [15] were “little to no effect”, “right shifted curves; also recorded: reduces LPI's ability to signal” and “little to no effect”, respectively.
